An excerpt weighted towards active compounds, which were near 2% of everything screened.
ATG4B inh: ATG4B protease inhibitors, primary screen, biochemical, fluorescence, uHTS; ATG4B cleavage of LC3-PLA2, NBD-HPC fluorescence, 1 h; Cysteine protease ATG4B (Homo sapiens), Q9Y4P1; 340,000 tested, 0.51% active; inhibition, % at 8.33 µM; in the data active means inhibition above about 40%
SENP1 FRET inh: human SENP1 catalytic domain inhibitors, primary screen, biochemical, FRET, uHTS; recombinant SENP1 catalytic domain, CyPet-SUMO1-YPet FRET cleavage; inhibition, % at 10 µM; 360,000 tested, 0.21% active;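 active means inhibition at least 30% at 10 µM, raw YFP signal under a set limit, fluorescence ratio 0.5 to 1.5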;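 further: 0% = enzyme with DMSO and 100% = no enzyme wells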
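System: Recombinant human SENP1 catalytic domain, His6-tagged | Incubation: Enzyme reaction for 50 min at room temperature, dark | Medium: Tris pH 8 with BME, BSA, NP40 and catalase | Also added: 25 nM SUMO1 FRET substrate | Compound: 10 µM single point, 0.5% DMSO | Measured by: FRET fluorescence in CFP and YFP emission channels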
HNF4A DNA FP: change in binding of human HNF4A to DNA, primary screen, biochemical, fluorescence polarization, FITC-DNA; Hepatocyte nuclear factor 4-alpha (Homo sapiens), P41235; 1 h; activity change, % at 10 µM; 360,000 tested, 0.3% active; AID 1224865, 2016; in the data active means activity change above about 30%, passing the limit was not always enough
CSN deneddyl inh: inhibitors of CSN-mediated cullin deneddylation, primary screen, biochemical, fluorescence polarization, uHTS; COP9 signalosome complex subunit 5 (Homo sapiens), Q92905; Purified CSN, SCF-Nedd8-OG deneddylation; inhibition, % at 12.5 µM; 360,000 tested, 0.38% active; AID 651999, 2013;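 active means pattern-corrected inhibition above about 35%, with an unprinted fluorescence ratio check between 0.5 and 1.5, limit read from the data, passing the limit was not always enough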;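 further: 0% = enzyme with substrate and 100% = substrate without enzyme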
Target sequence (Q92905 whole entry, looked up, one chain of several): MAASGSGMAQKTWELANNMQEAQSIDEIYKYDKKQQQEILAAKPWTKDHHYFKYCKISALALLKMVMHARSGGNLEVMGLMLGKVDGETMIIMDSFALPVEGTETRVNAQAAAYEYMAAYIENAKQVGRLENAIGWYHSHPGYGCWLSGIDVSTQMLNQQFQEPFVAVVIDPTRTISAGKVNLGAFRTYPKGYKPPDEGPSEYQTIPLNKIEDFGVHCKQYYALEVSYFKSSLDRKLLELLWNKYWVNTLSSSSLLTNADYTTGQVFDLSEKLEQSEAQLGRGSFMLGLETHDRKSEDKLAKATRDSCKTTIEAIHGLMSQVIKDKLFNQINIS
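Assay system: Purified human Csn5 enzyme expressed in HEK293T cells | Amount: Enzyme 0.24 nM | Measured by: Fluorescence polarization readout | Medium: Tris/NaCl/DTT buffer, pH 7.5 | Compound dosing: One concentration, 12.5 µM, 0.25% DMSO | Times: 90 min incubation of compound, enzyme and substrate at room temperature | Control set: no-enzyme wells high, enzyme-with-substrate wells low | Read-out: % inhibition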
TPT1 inhibitor: Candida albicans TPT1 enzyme inhibitors, primary screen, biochemical, fluorescence polarization. recombinant caTPT1, FP RNA substrate dephosphorylation. inhibition, % at 5 µM. 300,000 tested, 0.81% active. AID 1962, 2009;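 active means inhibition above the mean of all tested compounds plus 3 SD, set per screening campaign, cut at about 24% in these data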;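 further: plate controls were DMSO alone for no effect and ferristatin control at 100 nM for full effect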
Rpn11 inh: Rpn11 (PSMD14) deubiquitinase inhibitors, primary screen, biochemical, fluorescence polarization, uHTS; inhibition, % at 20 µM; human 26S proteasome, Ub4-pepOG fluorescence polarization; 20S core pre-blocked with epoxomicin; 360,000 tested, 0.59% active; AID 588493, 2011; 26S proteasome non-ATPase regulatory subunit 14 (Homo sapiens), O00487;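 active means inhibition at 20 µM, scaled to each plate's controls, above about 33%, limit read from the data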
HNF4a DNA conf: change in HNF4A binding to DNA, retest, confirmation, biochemical, fluorescence polarization, FITC-DNA; shares compounds with HNF4A DNA FP; 1 h; activity change, % at 12.5 µM; 210 tested, 99% active; AID 1224897, 2016; call rule not given here
* marks the source's active call; other numbers are inactive results; . = no result shown.

SMILES	ATG4B inh	SENP1 FRET inh	HNF4A DNA FP	CSN deneddyl inh	TPT1 inhibitor	Rpn11 inh	HNF4a DNA conf
N#C/C(=C\C1=C(N2CCOCC2)C(=C/c2cccc([N+](=O)[O-])c2)/CC1)C(=O)Nc1ccccc1F	1	82	54*	25	14	.	56*
CN(CCC(=O)Nc1ccc(Cl)cc1)Cc1ccccc1	10	1	1	0	-4	6	.
Fc1ccc(-c2nnn3c2nc(NCc2ccccc2)c2ccccc23)cc1	-3	-43	-4	-2	3	-5	.
COc1ccc(C(=O)N2CCC2)cc1S(=O)(=O)NCc1ccc(Cl)cc1	-10	1	0	0	.	0	.
Cc1cccc(N2C(=O)CCC2=O)c1	-1	1	4	-3	0	-6	.
O=C(CC1C[C@H](C(=O)N2CCCCC2)[C@@]2(CCc3ccccc3)c3[nH]c4ccccc4c3CCN2C1=O)NCc1ccco1 (stereo not given in full)	-7	0	3	0	.	6	.
NC(=O)CC(NC(=O)Cc1ccc(Br)cc1)c1ccc(NC2CCCC2)c([N+](=O)[O-])c1 (stereo not given)	-8	28	50*	27	-1	.	49*
COc1ccc(C2CC(c3ccccc3)=NN2S(=O)(=O)c2ccccc2)cc1 (stereo not given)	-4	-15	77*	6	0	29	59*
O=C(O)c1cccc2c1C(=O)c1ccc(N3CCCCC3)cc1S2(=O)=O	-1	50	43*	14	.	.	43*
COC(=O)c1sccc1-n1cccc1C(=O)N1CCOCC1	2	2	-1	4	-3	-5	.
O=c1[nH]c(CSc2nc3ccccc3s2)nc2ccccc12	-4	-17	2	2	0	1	.

High-throughput results deposited in PubChem BioAssay by several laboratories.
